Assay outcomes: PubChem BioAssay, The Scripps Research Institute Molecular Screening Center
M4 ag – CHRM4 agonism in calcium assay | activation, % at 3 µM | CHO-K1 hM4/Gqi5, Fluo-8 calcium fluorescence; vehicle 0%, full acetylcholine response 100% | 360,000 compounds, 0.14% hits | P08173;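 active = activation above the run mean over all test wells plus 3 SD, cut at about 32% in these data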;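 also: peak over basal fluorescence ratio per well then scaled between controls; 0% = DMSO wells and 100% = acetylcholine at EC100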
Target sequence (P08173 whole entry, looked up): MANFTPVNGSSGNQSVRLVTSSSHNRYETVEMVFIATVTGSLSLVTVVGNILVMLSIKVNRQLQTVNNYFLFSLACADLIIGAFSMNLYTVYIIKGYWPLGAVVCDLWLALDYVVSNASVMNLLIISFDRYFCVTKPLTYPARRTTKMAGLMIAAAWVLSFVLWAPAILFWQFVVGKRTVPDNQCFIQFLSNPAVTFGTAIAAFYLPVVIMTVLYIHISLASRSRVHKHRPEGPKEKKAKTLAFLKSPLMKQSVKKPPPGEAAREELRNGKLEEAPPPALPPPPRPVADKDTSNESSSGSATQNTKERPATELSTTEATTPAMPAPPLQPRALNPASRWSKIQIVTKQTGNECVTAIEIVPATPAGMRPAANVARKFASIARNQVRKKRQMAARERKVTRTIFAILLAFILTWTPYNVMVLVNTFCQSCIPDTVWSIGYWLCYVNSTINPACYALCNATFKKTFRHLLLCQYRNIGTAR
CHRM5 PAM – potentiates acetylcholine response at human M5 receptor; 360,000 compounds, 0.3% hits; activation, % at 3 µM; CHO-K1 hM5, Fluo-8 calcium, ACh EC20 PAM; 0% = ACh EC20, 100% = ACh EC100; P08912;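 active = activation above the run cutoff, the mean activation of all test compounds plus 3 SD, cut at about 18% in these data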
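System: CHO-K1 cell line with stable human muscarinic M5 receptor expression | Also added: EC20 acetylcholine as agonist stimulus | Compound: One concentration, 3 µM final (nominal) | Timing: Fluo-8 loading 80 min at 37 °C plus 30 min room temperature | Measured by: Fluo-8 calcium dye fluorescence, kinetic read | Read-out basis: % activation, ACh-normalized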
M4 PAM – CHRM4 positive allosteric modulation; CHO-K1 hM4/Gqi5, Fluo-8 calcium fluorescence, ACh EC20; 0% = ACh EC20, 100% = maximal ACh; activation, % at 3 µM; 360,000 compounds, 0.4% hits; AID 624126;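 active = activation above its plate's cutoff, the mean activation of sample wells plus 3 SD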
CHRM4 antagonist – blocks acetylcholine activation of human M4 receptor; CHO-hM4 cells, ACh EC80, Fluo-8 calcium fluorescence; inhibition, % at 3 µM; 360,000 compounds, 0.73% hits; AID 624125;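 active = inhibition above its plate's cutoff, the mean inhibition of sample wells plus 3 SD, cut at about 27% in these data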;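 also: 0% = acetylcholine EC80 with DMSO and 100% = DMSO without agonist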
CHRM5 agonist – agonists of human muscarinic M5 receptor (CHRM5) | 360,000 compounds, 0.19% hits | activation, % at 3 µM | CHO-K1 hM5 cells, Fluo-8 calcium fluorescence; 0% DMSO wells, 100% maximal acetylcholine response;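 active = activation above the run's mean over test compounds plus 3 SD, cut at about 23% in these data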;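 also: signal is peak over basal fluorescence ratio across the kinetic read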
M5 antag – blocks acetylcholine activation of human M5 receptor; P08912; CHO-hM5 cells, Fluo-8 calcium fluorescence, ACh EC80; inhibition, % at 3 µM; 360,000 compounds, 0.59% hits; AID 624040;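 active = inhibition above a per-plate cutoff, the mean of that plate's test compounds plus 3 SD, cut at about 27% in these data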;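 also: 0% = acetylcholine EC80 with DMSO and 100% = DMSO without agonist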
* = called active by the depositor. Only some compounds are listed: those with a hit (about 1.8% of all), similar ones and a draw of the others.

SMILES	M4 ag	CHRM5 PAM	M4 PAM	CHRM4 antagonist	CHRM5 agonist	M5 antag
Cc1cc(C)cc(NC(=O)NCc2c(-c3ccccc3)noc2C)c1	1.5	10.5	6.7	-12.3	-3.3	-1.7
Cc1[nH]c2ccccc2c1CCNS(=O)(=O)c1ccc(S(N)(=O)=O)cc1	2.0	12.9	15.9*	-10.2	-1.4	4.4
CCCN1CCN(C(=O)C2CCN(c3ncnc4c3nc3n4CCCCC3)CC2)CC1	2.8	-3.2	-6.9	-1.4	-4.1	8.2
c1cc(SC2CCCCC2)cc(-c2nc3cnccn3c2NC2CCCCC2)c1	1.6	7.4	0.1	9.4	6.2	8.3
CNc1ccc(Br)cc(C(=O)/C=C/c2ccc(Cl)cc2Cl)c1=O	7.6	12.1	4.0	44.0*	6.3	18.4
CN(C)CCCN(C(=O)c1cccs1)c1nc(-c2ccccc2)cs1	5.4	-17.8	-23.6	28.1*	-4.9	21.1
Cn1nc(C2CC2)cc1NC(=O)C1(C)CCN1C(=O)CCc1ccccc1 (configuration not stated)	1.2	-4.6	0.1	2.7	0.9	2.4
CC1(C)C[C@H]2C3=CCC4[C@@]5(C)CC[C@H](O[C@@H]6O[C@H](C(=O)O)[C@@H](O)[C@H](O)[C@H]6O)[C@@](C)(CO)C5CC[C@@]4(C)[C@]3(C)C[C@H](O)[C@@]2(CO)[C@@H](O)[C@@H]1O (some centres not stated)	0.6	-0.9	11.5	-0.9	0.3	14.8
COc1cccc(-n2c(SCC(=O)NCc3ccco3)nnc2-c2c[nH]c3ccccc23)c1	0.2	-3.0	8.6	-16.3	-0.1	2.5
COC(=O)c1ccc2c(=O)n(Cc3ccc(C(=O)NC4CCCC4)cc3)c(=S)[nH]c2c1	1.7	2.9	20.6*	1.2	1.8	-2.1
O=C(O)CNC(=O)c1ccc(N2CCOCC2)cc1[N+](=O)[O-]	0.5	0.8	-1.6	-0.1	-0.7	6.7
CCOC(=O)N1CCC(N2CCN(C3CCCC3)C(CCO)C2)CC1 (configuration not stated)	0.9	-5.1	-21.2	79.8*	-11.0	-2.9
C=CCOCCN(CC)CC	0.1	-1.2	-5.3	5.0	-2.5	4.5
COCCn1c(=NC(=O)/C=C/c2cccs2)sc2cc(NC(C)=O)ccc21	4.2	-2.7	21.4*	-1.5	2.5	6.7
O=C(Nc1cccc(NC(=O)c2ccc(-c3ccc(Br)cc3)o2)c1)c1ccco1	12.1	-18.6	-21.8	31.6*	-1.4	31.2*
O=S1(=O)CC(N2CCN(CCO)CC2)CN1Cc1cn(Cc2ccccc2)nn1 (configuration not stated)	0.5	-1.1	2.6	4.3	1.1	2.3
O=C(N/N=C/c1ccc(O)cc1)c1ccc(COc2cc(Cl)ccc2Cl)o1	25.2	-6.0	-9.3	20.3	34.9*	11.5
COc1ccc(OC)c(/C=C2\NC(=O)NC2=O)c1	1.6	-1.5	-2.4	-7.6	1.4	-0.5
COc1ccc(NC(=O)CNC(=O)CC23CC4CC(CC(C4)C2)C3)c(OC)c1	1.8	-1.5	10.1	-6.7	4.3	-2.1
COc1ccc(-n2ncc3c(N4CCC(C)CC4)ncnc32)cc1	0.1	-5.8	4.2	-7.3	1.5	4.5
CCc1ccc2c(c1)Sc1ccccc1CC2N1CCN(C)CC1 (configuration not stated)	25.3	-28.5	-71.7	32.6*	-12.1	8.8
Cc1cc(Cl)cc(Cl)c1OCCN1CCCC1	1.8	23.8*	-1.2	-14.9	-15.6	-19.2
COc1ccc(N2C(=O)CSC2c2cccc(OC)c2OC)cc1 (configuration not stated)	0.7	-13.1	-9.5	16.0	-7.2	4.4
c1cc2c(cc1CN1CCN(C3CCCCCC3)CC1)OCO2	0.1	-13.8	-16.3	45.7*	-8.4	9.2
Cc1cc(C(C)(C)CC(C)(C)C)ccc1OCCOCC[N+](C)(C)Cc1ccccc1	0.2	-14.7	-14.4	27.2*	-2.2	7.4
Cc1cc(C)cc(OCC(O)CN2C(=O)NC(C)(C)C2=O)c1 (configuration not stated)	1.6	-3.5	4.9	-9.4	2.5	-6.0
CC1CCCCN1C(=S)NC(=O)c1cc(Br)ccc1Cl (configuration not stated)	0.3	-7.9	3.7	1.4	-3.2	10.7
COc1ccc2cc(S(=O)(=O)NC3CC(C)(C)NC(C)(C)C3)ccc2c1	-0.2	-0.7	0.1	-6.4	-3.6	7.7
CCC(C)(O)c1[nH]c2ccc(C(=O)OC)cc2c1C (configuration not stated)	1.5	5.9	7.3	-15.9	-3.7	11.0
